From ChEMBL document CHEMBL4184102, “Small molecule SUMOylation activators are novel neuroprotective agents” (Bioorg Med Chem Lett, 2018) come the findings set out here.

The structures appear in SMILES notation.

Assay [1] has as its target SUMO-activating enzyme (Homo sapiens) (UniProt Q9UBE0+Q9UBT2). As to the kind of experiment: Induction of SUMO-E1/E2 (unknown origin) mediated sumoylation of His-RanGap-1 after 30 mins by HTRF assay relative to control. The assay is classed as protein-complex assay. The arrangement: concentration or dose not given beside the values. In general terms: Time-resolved FRET reads energy transfer from a long-lived donor to a nearby acceptor.

A short description of assay [2]: Cytoprotective activity in BGMK cells assessed as reduction in thapsigargin-induced ER stress-mediated cell death by measuring cell viability at 10 uM preincubated for 2 hrs followed by thapsigargin addition measured after 24 hrs by CCK8 assay relative to control. It counts as cell-based. To be noted: Chlorocebus aethiops, read-out: Activity. An outline of the steps:
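BGMK cells subcultured at 1.2×10^4 cells/ml, pretreated with compound 2 h, then thapsigargin 0.15 μM (150 nM) added for 24 h. Cells then washed, fed fresh complete DMEM plus CCK-8 reagent, incubated 2 h, absorbance read as viability. Salubrinal included as positive control; data as mean ± SEM.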
Background: Tetrazolium dyes change colour on reduction, which living cells bring about.

The species entered for a further assay is Rattus norvegicus. Nature of the assay: (§1) Cytoprotective activity in rat CSM14.1 cells assessed as reduction in thapsigargin-induced ER stress-mediated cell death preincubated for 2 hrs followed by thapsigargin addition measured after 20 hrs by ATPlite assay. The assay is classed as functional, cell-based. In a few lines: (§2)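 Rat striatal neuroprogenitor CSM14.1 cells were trypsinized, plated in 96-well plates and held overnight at 32 °C. Cells were pretreated with compound for 2 h, then given thapsigargin in DMEM (15 μM final) for another 20 h. Viability was read as cellular ATP content. Thapsigargin without compound served as the 100% death reference and DMSO without thapsigargin as the 100% viability reference. Dose-response data are given as mean ± SEM.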
(Cellular ATP, detected with luciferase, serves as a proxy for viable cell number.)

Assay [3] in a line: as §1. It counts as functional, cell-based. An outline of the steps:
as §2

As for `O=S(=O)(Nc1cccc2cccnc12)c1ccccc1`, the Activity in assay [1] turned out to be 25%. Besides, the viability at 10 µM in assay [2] is 35.2%.
In the same order, the values of `O=C(Nc1nc(-c2ccccn2)cs1)c1ccc(Cl)s1` are 25% and 45.3%.
With `Cc1ccc2sc(NNC(=O)c3cc(=O)c4ccccc4o3)nc2c1C`, the Activity result is “Dose-dependent effect” in the assay filed under Rattus norvegicus and 38% in assay [1]. Besides, the EC50 in assay [3] fell in the range of 1.2 to 9.8 µM. For the same molecule, the viability at 10 µM in assay [2] turned out to be 54.9%.
Turning to `O=C(/C=C/c1ccccc1)NC(NC(=S)Nc1cccc2cccnc12)C(Cl)(Cl)Cl` (centres undefined) [SALUBRINAL], the viability at 10 µM in assay [2] was found to be 47.2%.
`COc1cccc2sc(NNC(=O)C3COc4ccccc4O3)nc12` (centres undefined) displayed an Activity in assay [1] of 17%. Moreover, the viability at 10 µM in assay [2] stood at 38.4%.
Taken in the same sequence, the figures for `O=C(Nc1nc(-c2ccccn2)cs1)c1ccc2c(c1)OCCO2` were 20% and 54.9%.
Taken in the same sequence, the figures for `Cc1cc(C)c2nc(NNC(=O)c3cc(=O)c4ccccc4o3)sc2c1` were 33% and 60.3%.
In the same order, the values of `O=C(Nc1nc(-c2ccccn2)cs1)c1ccc(Br)s1` are 37% and 83.3%.
`O=S(=O)(Nc1cccc2cccnc12)c1ccc(S(=O)(=O)N2CCCC2)cc1`: the Activity result in the assay filed under Rattus norvegicus was “Dose-dependent effect”; in assay [1], 43%. In addition, the EC50 in assay [3] was in the range of 1.2 to 9.8 µM. The viability at 10 µM in assay [2] turned out to be 62.4%.
`CC(=O)Nc1ccc(S(=O)(=O)Nc2cccc3cccnc23)cc1` showed an Activity in assay [1] of 28%. In addition, the viability at 10 µM in assay [2] was 53.7%.
Take `O=C(Nc1nc(-c2ccccn2)cs1)C1COc2ccccc2O1` (centres undefined): the values for the Activity result (in the assay filed under Rattus norvegicus; in assay [1]) were “Dose-dependent effect” and 53%, respectively. Further, in assay [3], the EC50 is 1.2 to 9.8 µM. Besides, in assay [2], the viability at 10 µM came out at 81.4%.
Consider `Cc1ccc(S(=O)(=O)Nc2cccc3cccnc23)cc1`, for which the Activity in assay [1] was 29%. Besides, the viability at 10 µM in assay [2] was found to be 52%.

As a reminder, the EC50 is the concentration giving half of the maximal effect.
